# Assay results from article PMC2848690 (Journal of medicinal chemistry, 2010).
# Tests used:
# [1] = tested on: MCF-7 cells; experiment: Zinc chloride rescue of growth inhibition, MTT assay in MCF-7; assay type: cell-based, human; conditions: for Growth inhibitory activity in presence of zinc chloride: compound at its IC50, ZnCl2 600 nM to 75 μM, 5 days, MCF-7
# [2] = tested on: MDA-MB-231 cells; experiment: MTT proliferation assay, MDA-MB-231; assay type: cell-based; conditions: Homo sapiens, MDA-MB-231, 72 h, read-out: Mean IC50 ±SD in MDA-MB-231
# Procedure, shortened: (§1)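 Exponentially growing cells were kept in RPMI 1640 with 10% heat-inactivated FBS at 37 °C and 5% CO2. They were dosed with test compound from 0.00001 to 10 μM and read by MTT. Each compound was tested in triplicate. Active compounds had three independent experiments, reported as mean ± SD. IC50 and IC100 were read from growth curves.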
# [3] = target: T1, ALDH1 (Homo sapiens, UniProt P00352); experiment: ALDH1 inhibition in K562 cells; assay type: cell-based; conditions: for ALDH-inhibitory activity (in words): K562 cells, 15 μM
# T1 sequence (P00352 2-501 limits assumed): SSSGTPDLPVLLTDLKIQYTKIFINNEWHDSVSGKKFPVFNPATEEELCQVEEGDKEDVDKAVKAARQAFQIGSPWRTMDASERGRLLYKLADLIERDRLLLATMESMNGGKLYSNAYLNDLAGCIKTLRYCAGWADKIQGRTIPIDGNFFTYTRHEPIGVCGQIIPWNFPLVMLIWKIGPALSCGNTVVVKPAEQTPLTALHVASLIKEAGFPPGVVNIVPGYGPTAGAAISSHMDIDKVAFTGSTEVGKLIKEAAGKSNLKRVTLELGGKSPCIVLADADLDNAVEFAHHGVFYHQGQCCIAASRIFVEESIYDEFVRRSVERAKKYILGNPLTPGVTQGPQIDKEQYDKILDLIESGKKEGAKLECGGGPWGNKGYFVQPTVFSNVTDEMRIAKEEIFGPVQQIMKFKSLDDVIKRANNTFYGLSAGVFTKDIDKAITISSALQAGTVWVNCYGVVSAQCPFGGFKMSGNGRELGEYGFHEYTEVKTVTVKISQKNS
# [4] = target: recombinant wild type human BCA2 (Homo sapiens, UniProt Q9Y4L5); experiment: Recombinant BCA2 autoubiquitination assay; assay type: biochemical; conditions: 50 μM compound, 30 min preincubation
# Procedure, shortened: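 Test compound stocks (10 mM in DMSO) were diluted in reaction buffer and preincubated with 10 ng recombinant His-BCA2 (final 5 or 50 μM) for 30 min at room temperature. ATP (20 mM stock), ubiquitin (1 μg), rabbit E1 (20 ng) and human UbcH5b (20 ng) were added in Tris-HCl pH 8.0/DTT/MgCl2 buffer. Reactions ran 1 h at 30 °C, then SDS-PAGE and anti-ubiquitin immunoblot.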
# [5] = tested on: T47D cells; experiment: MTT proliferation assay, T47D; assay type: cell-based, human; conditions: 72 hour drug exposure (footnote a), BCA2 +ve, ER +ve
# Procedure, shortened: as §1
# [6] = tested on: MCF-7 cells; experiment: MTT proliferation assay, MCF-7; assay type: cell-based, human; conditions: for Mean IC50 ±SD in MCF-7: MTT assay, 72 hour drug exposure (footnote a), BCA2 +ve, ER +ve, three independent experiments; for IC100 (100% growth inhibitory concentration) in MCF-7: delineated from MTT growth curves
# Procedure, shortened: as §1
# [7] = tested on: BCA2+ cells (MCF-7, T47D, MDA-MB-231/ER); experiment: MTT assay, BCA2-positive breast cancer cell lines as a group; assay type: cell-based, human; conditions: active if IC50 <10 μM
# Procedure, shortened: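 MCF-7, T47D and MDA-MB-231/ER (a stable ERα-transfected, G418-selected clone of MDA-MB-231 kept in 1mg/mL G418) were grown in RPMI 1640 with 10% heat-inactivated FBS at 37 °C and 5% CO2. Exponentially growing cells were exposed to test compound at 0.00001–10 μM for 72 h, and growth was read by MTT. IC50 values came from growth curves, with triplicate wells and three independent experiments (mean ± SD).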
# [8] = tested on: BCA2 low/− cells (MDA-MB-231 or MCF10A); experiment: MTT assay, BCA2 low/negative cells as a group; assay type: cell-based, human; conditions: active if IC50 <10 μM
# Procedure, shortened: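 MDA-MB-231 (BCA2 low/−, ER −) was grown in RPMI 1640 with 10% heat-inactivated FBS, and normal MCF10A mammary epithelial cells in MEGM, both at 37 °C and 5% CO2. Exponentially growing cells received test compound at 0.00001–10 μM for 72 h, followed by MTT read-out. IC50 values came from growth curves, with triplicate wells and three independent experiments (mean ± SD).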
# [9] = target: BCA2 (Homo sapiens, UniProt Q9Y4L5); experiment: Endogenous BCA2 protein stability in MCF-7 cells; assay type: cell-based; conditions: 16 hrs exposure at IC100 concentration, compound alone
# Procedure, shortened: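 MCF-7 cells (1×10^6) were seeded and grown overnight, then exposed for 16 h to test compound alone, or with cycloheximide (100 μM) and/or a proteasome inhibitor (10 μM). DMSO vehicle controls ran for 16 h. Whole-cell lysates were immunoblotted with in-house anti-BCA2 antibodies, using beta-actin as the loading control.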
# [10] = cited from earlier work
# Sequence of recombinant wild type human BCA2 (Q9Y4L5 whole entry): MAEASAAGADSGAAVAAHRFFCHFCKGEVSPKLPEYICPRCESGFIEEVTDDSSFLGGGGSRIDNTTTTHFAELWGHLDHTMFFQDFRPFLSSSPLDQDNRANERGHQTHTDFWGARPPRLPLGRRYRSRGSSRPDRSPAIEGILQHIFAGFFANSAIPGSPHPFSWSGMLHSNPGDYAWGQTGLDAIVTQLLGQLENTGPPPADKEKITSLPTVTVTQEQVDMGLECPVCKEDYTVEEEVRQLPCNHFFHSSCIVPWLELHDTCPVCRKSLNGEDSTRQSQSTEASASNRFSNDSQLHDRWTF
# Sequence of BCA2 (Q9Y4L5 whole entry): as above
SMILES,Effect on the growth of MCF-7 cells ([1]; zinc chloride alone),IC50 [2],ALDH-inhibitory activity (in words) [3],"ALDH+ K562 cells (%) ([3]; compound 15 μM, 45 min at 37 °C)",Inhibition of autoubiquitination of recombinant BCA2 [4],Mean IC50 ±SD in T47D [5],Mean IC50 ±SD in MCF-7 [6],Activity in BCA2+ cells [7],Activity in BCA2 low/− cells [8],BCA2 protein levels in MCF-7 cells [9],IC100 (100% growth inhibitory concentration) in MCF-7 [6],Growth inhibitory activity in presence of zinc chloride [1],Oral bioavailability [10]
"[Cl-].[Cl-].[Zn+2] [Zinc chloride, zinc (II) chloride]",no effect,,,,,,,,,,,,
"CCN(CC)C(=S)SSCCO [Compound 5f, 2-Hydroxyethyl diethylcarbamo(dithioperoxo)thioate]",,> 10 µM,lack ALDH-inhibitory activity,36.9 ± 3.15%,abolish the autoubiquitination activity,submicromolar,submicromolar,active,inactive,,,,
"C1CN(SSN2CCOCC2)CCO1 [Compound 4, 4,4′-dithiodimorpholine]",,,,,,,,inactive,inactive,,,,
"S=C(SSC(=S)N1CCCCC1)N1CCCCC1 [Compound 3a, Bis(piperidinylthiocarbonyl)disulfide]",,,,,abolish the autoubiquitination activity,submicromolar,submicromolar,,,marked reduction,0.25 µM,completely abolished,
"CCCCCCSSC(=S)N(CC)CC [Compound 5d, Hexyl diethylcarbamo(dithioperoxo)thioate]",,,lack ALDH-inhibitory activity,,abolish the autoubiquitination activity,submicromolar,submicromolar,active,inactive,marked reduction,1 µM,completely abolished,
"CCN(CC)C(=S)SSC(=S)N(CC)CC [Compound 1, bis(diethylaminothiocarbonyl)-disulfide, reference compound]",,,,,abolish the autoubiquitination activity,,,,,,,completely abolished,> 80%
"S=C(SSC(=S)N1CCCC1)N1CCCC1 [Compound 3c, Bis(pyrrolidinylthiocarbonyl)disulfide]",,,,,abolish the autoubiquitination activity,submicromolar,submicromolar,,,,,,
